Bioassay records from PubChem.
Compounds with a hit are over-represented: about 2.2% of the library has one in this group of screens.
EBV gp42 inh = EBV gp42 inhibition. Q1HVG2. Fluorescence polarization binding assay, mP read-out. inhibition, % (tested at 21.74 µM). 220,000 tested, 0.42% active; in the data active = inhibition above about 50%
Target sequence (Q1HVG2 whole entry, looked up): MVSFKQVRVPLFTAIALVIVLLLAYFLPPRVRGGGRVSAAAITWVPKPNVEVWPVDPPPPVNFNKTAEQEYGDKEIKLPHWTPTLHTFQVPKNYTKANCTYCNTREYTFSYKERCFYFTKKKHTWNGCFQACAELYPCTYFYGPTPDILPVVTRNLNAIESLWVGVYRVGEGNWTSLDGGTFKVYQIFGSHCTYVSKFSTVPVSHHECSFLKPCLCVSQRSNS
VIM-2 inhibitor = blocks Pseudomonas aeruginosa VIM-2 metallo-beta-lactamase; purified VIM-2, nitrocefin hydrolysis, epi-absorbance fluorescence; inhibition, % at 5.6 µM; 290,000 tested, 0.89% active;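 active = inhibition above the mean of all tested compounds plus 3 SD, cutoff set per screening run, cut at about 7.5% in these data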;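 also: red hydrolysis product quenches plate fluorescence so inhibitors raise well fluorescence; 0% = enzyme with DMSO and 100% = DMSO without enzyme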
GLD-1 RNA inh = GLD-1-TGE RNA interaction inhibition (C. elegans) | Q17339 | 320,000 tested, 0.44% active | purified GLD-1 + fluorescein TGE RNA, fluorescence polarization | inhibition, % at 5.96 µM;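 active = percent inhibition above a per-plate cutoff, the plate mean of test compounds plus 3 SD, cut at about 30% in these data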;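 also: 0% = DMSO wells with GLD-1 and probe and 100% = wells lacking GLD-1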
IMP-1 inh = blocks Pseudomonas aeruginosa IMP-1 metallo-beta-lactamase. 290,000 tested, 0.45% active. purified IMP-1, nitrocefin hydrolysis, epi-absorbance fluorescence. inhibition, % at 5.6 µM;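 active = inhibition above the mean plus 3 SD of all compounds in the same screening run, cut at about 4.5% in these data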;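 also: 0% = IMP-1 with DMSO and 100% = DMSO wells lacking enzyme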
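Assay system: purified IMP-1; Quantity: IMP-1 0.2 nM before substrate addition; Medium: HEPES buffer pH 7.1 with ZnSO4 and Brij 35; Incubation: 15 min enzyme–compound preincubation, then 25 min nitrocefin reaction, 25 °C; Signal: fluorescence quenching readout, ex 480/em 530 nm; Controls: DMSO with and without IMP-1; Repeats: singlicate testing.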
MEX-5 binding = C. elegans MEX-5 TCR-2 RNA binding activity. Q9XUB2. MEX-5/FITC-TCR2 RNA binding, fluorescence polarization; hits give low values. activity score (negative = inhibition of binding), % at 10 µM. 300,000 tested, 0.38% active. AID 1832;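 active = inhibition past about -25% in most replicates, and total fluorescence under double the plate's negative control median, limit read from the data; inconclusive = replicates evenly split on the limit, or fluorescence at least double controls; inactive = too little inhibition in most replicates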;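 also: 0% = DMSO and -100% = 5 µM competing unlabeled TCR2 RNA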
BCLXL inh = Bcl-xL (human) inhibition | GST-Bcl-xL / FITC-Bim BH3 peptide fluorescence polarization | inhibition, % at 10.9 µM | 320,000 tested, 0.7% active;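 active = inhibition above the mean of all tested compounds plus 3 SD, cutoff set per campaign, cut at about 30% in these data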;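 also: 0% = DMSO wells and 100% = unlabeled Bim-BH3 peptide competitor; inhibitors lower millipolarization by displacing the labeled peptide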
Target sequence (Q07817 whole entry, looked up): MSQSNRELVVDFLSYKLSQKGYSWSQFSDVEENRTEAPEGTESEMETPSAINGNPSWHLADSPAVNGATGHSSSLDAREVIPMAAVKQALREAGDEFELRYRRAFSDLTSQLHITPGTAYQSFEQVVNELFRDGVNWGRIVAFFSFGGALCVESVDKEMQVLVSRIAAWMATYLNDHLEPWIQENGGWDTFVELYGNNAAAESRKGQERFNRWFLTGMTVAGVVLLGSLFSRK
Starred values were filed as active, the others as inactive; ? = inconclusive; . = not tested or not shown; ! = a repeat was not active.

SMILES	EBV gp42 inh	VIM-2 inhibitor	GLD-1 RNA inh	IMP-1 inh	MEX-5 binding	BCLXL inh
CC(C)[C@@]1(NC(=O)[C@@H]2C[C@@H]3c4cccc5[nH]cc(c45)C[C@H]3N(C)C2)O[C@@]2(O)[C@@H]3CCCN3C(=O)[C@H](Cc3ccccc3)N2C1=O	12	0	9	0	1	16
CCOC(=O)c1cc(CC)sc1/N=C/C1C(=O)NC(=S)NC1=O	-126	0	-32	-3	-13	-33
Cc1cc(OCC(=O)N[C@@H](Cc2ccccc2)C(=O)O)c2c3c(c(=O)oc2c1)CCCC3	.	11*	5	-4	0	2
CCN(CC)C(=O)c1ccc(NC(=O)c2cn(-c3ccccc3)nc2-c2ccc(OC)cc2)cc1	.	-3	-8	-4	0	1
CC1(C)CC(CCNCc2ccc3c(c2)OCO3)(Cc2ccccc2)CCO1 (stereo unspecified)	2	-7	4	-2	-1	7
CN[C@@H]1C[C@@H](c2ccc(Cl)c(Cl)c2)c2ccccc21	-5	-3	3	-1	1	8
Cc1ccc2c(c1N)C(=O)c1ccccc1C2=O	.	.	-4	.	.	47*
CCc1nnc(NS(=O)(=O)c2ccc(N=Cc3c(O)n(-c4ccc(Cl)cc4)c(=O)[nH]c3=O)cc2)s1	4	0	-23	-1	-28*	-24
CNS(=O)(=O)c1ccc(N=Cc2c(O)n(-c3ccc(C)cc3)c(=O)[nH]c2=O)cc1	-13	0	-19	0	2	-11
CC(C)C[C@H]1C(=O)N2CCCC2[C@]2(O)O[C@](NC(=O)[C@@H]3C=C4c5cccc6[nH]cc(c56)CC4N(C)C3)(C(C)C)C(=O)N12 (stereo partly specified)	97*	1	117*	0	-7	152*
COC(=O)C(C)Oc1cc(C)cc2oc(=O)c3c(c12)CCC3 (stereo unspecified)	-18	11*	-2	-5	-1	2
CC(=O)NC(Cc1ccc(N(CCCl)CCCl)cc1)C(=O)NC(CC(C)C)C(=O)O (stereo unspecified)	-6	0	3	-1	-4	14
O=c1[nH]c(=S)n(-c2ccc(Cl)cc2)c(O)c1C=Nc1ccc(N2CCOCC2)cc1	45	-2	-21	-5	-41*	166*
OCC(Cl)CCl (stereo unspecified)	.	.	0	.	.	3
O=C(Cn1c(NCCCl)nc2ccccc21)c1ccc(Br)cc1	.	.	5	.	1	5
COc1ccc2[nH]c(C)c(CCNCc3cccnc3)c2c1	.	.	20	.	.	42*
CCOP(=O)(OCC)/C(C#N)=C/c1ccoc1	4	-3	.	-1	-5	.
Cc1ccccc1N1C(=O)NC(=O)/C(=C\c2ccc3c(c2)CCCN3Cc2ccccc2)C1=O	171*	1	-1	1	1	-48
Cc1ccnc(-n2c(C)cc(C=C3C(=O)N(C)C(=S)N(C)C3=O)c2C)c1	-14	1	0	4	-2	-12
O=C1NC(=S)NC(=O)C1=Cc1ccc2c(c1)CCN2CCCCl	71*	-1	4	-2	-1	29
CCC1C=CC=CC[C@H](C)[C@@H](O)[C@](C)(O)C(=O)[C@@H](C)[C@H](O)[C@@H](C)C(=O)[C@H](C)[C@@H](O)[C@H](C)C=CC(=O)OC2[C@@H](C)C(CC1)OC1(CC[C@@H](C)C(C[C@H](C)O)O1)[C@@H]2C (stereo partly specified)	.	.	8	.	.	1
CC(C)[C@H]1C(=O)N2CCC[C@H]2[C@]2(O)O[C@](NC(=O)[C@@H]3C=C4c5cccc6[nH]cc(c56)C[C@H]4N(C)C3)(C(C)C)C(=O)N12	112*	1	129*	0	.	153*
O=C(c1ccc2nc(-c3ccco3)c(-c3ccco3)nc2c1)N1CCC2(CC1)OCCO2	-9	.	22	.	.	52*
O=C(N[C@H]1CP(=O)(Oc2ccccc2)O[C@H](COCc2ccccc2)[C@H]1O)C(Cl)(Cl)Cl (stereo partly specified)	-4	.	-2	.	?	3
CC1=C[C@@H]2c3cccc4[nH]cc(c34)C[C@H]2N(C)C1	.	2	118*	3	-58*	169*
SMILES	EBV gp42 inh	VIM-2 inhibitor	GLD-1 RNA inh	IMP-1 inh	MEX-5 binding	BCLXL inh
Nc1cc(Cl)cc(C(=O)O)c1Cl	.	.	6	.	.	5
Cc1ccc(CN2CCCC(C(=O)c3sccc3C)C2)o1 (stereo unspecified)	-2	0	3	-2	0	1
CCN1C(=O)C(=C/C=C/c2ccco2)C(=O)N(CC)C1=S	-44	-4	-8	5.8*	1	10
CN1CCC2(CC1)C(C#N)=C(N)NC(S)=C2C#N	-2	0	-78	-1	-43*!	42*
CCOC(=O)c1cc(CC)sc1/N=C/c1c(O)[nH]c(=S)[nH]c1=O	-162	-3	-28	1	-29*	-31
COc1ccc(/C=C2/C(=O)NC(=O)N(c3ccccc3)C2=O)cc1CN1C(=O)c2ccccc2C1=O	-4	0	-4	2	-5	-5
C[N+](C)(N)CCOC(=O)C(O)(c1ccccc1)C1CCCCC1 (stereo unspecified)	.	.	14	.	4	5
CCn1c(O)c(C=Nc2ccc(N3CCOCC3)c(Br)c2)c(=O)n(CC)c1=S	-12	-3	-1	-1	1	2
COC(=O)C(C)Oc1cc(C)cc2oc(=O)c3c(c12)CCCC3 (stereo unspecified)	-5	9.9*	1	-2	3	2
CC(C)[C@@]1(NC(=O)[C@@H]2C=C3c4cccc5[nH]cc(c45)C[C@H]3N(C)C2)O[C@@]2(O)[C@@H]3CCCN3C(=O)[C@H](Cc3ccccc3)N2C1=O	112*	2	.	0	.	.
CN1CCN(C(=O)COc2ccc(S(=O)(=O)NC3CCCCC3)cc2Cl)CC1	.	-4	-3	-3	2	4
CCn1c(O)c(C=Nc2ccc(N3CCOCC3)cc2)c(=O)n(CC)c1=S	177*	-1	-37	-1	?	-28
Cc1cc(/C=C2\C(=O)NC(=O)N(c3cccc(Br)c3)C2=O)c(C)n1C	111*	-1	-1	-3	-28*	-3
Cc1c(NC(NC(=O)CF)C(Cl)(Cl)Cl)c(=O)n(-c2ccccc2)n1C (stereo unspecified)	5	-1	10	-3	3	4
CCN(CC)C(=O)c1ccc(NC(=O)COc2ccc(-c3nn(C)c(=O)c4ccccc34)cc2)cc1	.	9.0*	-10	-2	1	2
Cc1cc(C=C2C(=O)N(C)C(=S)N(C)C2=O)c(C)n1-c1ccncc1	-14	-3	-3	18*	3	-9
Cc1cc(OCc2nn[nH]n2)c2c3c(c(=O)oc2c1)CCC3	-5	12*	3	-1	0	-10
